# An excerpt weighted towards active compounds, which were near 0.89% of everything screened.
# T cell modulator – T cell immune modulators affecting CD8 T cell-vesicle binding; 2C CD8+ T cell-vesicle binding, flow cytometry; active compounds read low; actives 0.068% (n = 330,000); response (vesicle binding), % at 7 µM;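 active = response, share of CD8 T cells binding vesicles, and their 90th percentile fluorescence all below set limits, cut at about 80% in these data, passing the limit was not always enough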;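 note: values below 100% mean blocked vesicle binding to the CD8+ T cells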
#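 incubation = binding step 1.5 h, 37 °C, antibody labelling 20 min, ice | test system = 2C mouse CD8+ T cells | read-out basis = percent CD8+ FL2 mean versus row control | controls = Peptide-free naked vesicles (low) and QL9 vesicles with 0.7% DMSO vehicle (high) | detection = flow cytometry of vesicle-bound cells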
# MIN6 prolif – induces beta-cell replication in MIN6 cells | proliferation, % at 10 µM | actives 0.29% (n = 330,000) | MIN6 cells proliferation, ATPlite luminescence, 48 h; cells starved in 0.2% serum; 100% = growth in 10% serum;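 active = compounds whose signal lies at least 3.5 SD above the mean of all wells on their plate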;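 note: 0% = DMSO-treated cells in low-serum medium and 100% = 10% serum control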
# Arrestin-AP2 inh – blocks beta-arrestin peptide binding to AP2 adaptin. actives 0.31% (n = 340,000). inhibition, % at 10 µM. FITC-arrestin peptide / GST-AP2 beads, flow cytometry; AP2 beta2 appendage carries R879A mutation. AID 504490;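 active = inhibition above a set limit, near 3 SD of compounds lacking own fluorescence, cut at about 54% in these data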;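 note: plate controls were DMSO wells for no effect and 5 µM unlabelled arrestin peptide for full effect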
#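 system = GST-tagged AP2 beta2-adaptin appendage (R879A) on 4 µm glutathione beads | reagent = FITC-labelled arrestin peptide probe, 50 nM final | schedule = compound with beads 12 min RT, then probe 1 h RT | signal = HyperCyt-sampled flow cytometry, FL1 channel, ex 488/em 535 nm | read-out = percent response from loss of bead-bound FITC fluorescence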
# V-ATPase pH – alters yeast V-ATPase proton transport; S. cerevisiae, pHLuorin cytosolic pH fluorescence; response, % at 10 µM; actives 0.37% (n = 350,000); AID 504577; in the data active = response mostly above about 7.3%, no sharp cut-off; inactive = mostly below about 5.4%; note: actives read high
# XiGFP reactiv – reactivates the inactive X chromosome in mouse fibroblasts. XiGFP mouse fibroblasts, % GFP-positive cells imaging, 3 d; cells co-treated with 5-aza-dC sensitizer; scaled so ellipticine positive control = 100%. activation, % at 7.58 µM. actives 0.055% (n = 360,000). AID 743238;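 active = mean normalized replicate activation at least 10% and every replicate at or above 10%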;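 note: 0% = median of on-plate neutral control wells and 100% = ellipticine 6 µM median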
#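 System: 68-5-11 XiGFP fibroblast line; Timing: 3 days compound exposure; Compound dosing: one concentration, pinned; Benchmarks: positive control ellipticine, 6 µM final; Buffer or medium: DMEM containing 5-aza-dC.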
# NTR1 ag – activates human neurotensin receptor 1. AID 493036. P30989. actives 0.17% (n = 330,000). activation, % at 20 µM. NTR1-U2OS beta-arrestin-GFP spot imaging, agonist mode;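 active = activation at or above 40% of the spot to cytoplasm intensity ratio, with at least 20 cells analyzed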;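 note: 0% = DMSO without peptide and 100% = 100 nM NTR1 peptide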
# Arr-AP2 CP1 – blocks beta-arrestin peptide binding to human AP2 | inhibition, % at 10 µM | actives 2% (n = 1,300) | GST-AP2 beads, FITC arrestin peptide binding, flow cytometry; GST-fused beta2-adaptin appendage, R879A mutant | shares compounds with Arrestin-AP2 inh;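 active = inhibition above a set limit, roughly 3 SD of non-fluorescent compound noise, cut at about 38% in these data; inactive = inhibition at or below that limit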;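 note: loss of bead fluorescence from 50 nM FITC arrestin peptide bound to appendage; 0% = negative control wells and 100% = excess unlabelled arrestin peptide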
# Target sequence (P63010 whole entry, looked up, the tested form may be a part, one chain of several): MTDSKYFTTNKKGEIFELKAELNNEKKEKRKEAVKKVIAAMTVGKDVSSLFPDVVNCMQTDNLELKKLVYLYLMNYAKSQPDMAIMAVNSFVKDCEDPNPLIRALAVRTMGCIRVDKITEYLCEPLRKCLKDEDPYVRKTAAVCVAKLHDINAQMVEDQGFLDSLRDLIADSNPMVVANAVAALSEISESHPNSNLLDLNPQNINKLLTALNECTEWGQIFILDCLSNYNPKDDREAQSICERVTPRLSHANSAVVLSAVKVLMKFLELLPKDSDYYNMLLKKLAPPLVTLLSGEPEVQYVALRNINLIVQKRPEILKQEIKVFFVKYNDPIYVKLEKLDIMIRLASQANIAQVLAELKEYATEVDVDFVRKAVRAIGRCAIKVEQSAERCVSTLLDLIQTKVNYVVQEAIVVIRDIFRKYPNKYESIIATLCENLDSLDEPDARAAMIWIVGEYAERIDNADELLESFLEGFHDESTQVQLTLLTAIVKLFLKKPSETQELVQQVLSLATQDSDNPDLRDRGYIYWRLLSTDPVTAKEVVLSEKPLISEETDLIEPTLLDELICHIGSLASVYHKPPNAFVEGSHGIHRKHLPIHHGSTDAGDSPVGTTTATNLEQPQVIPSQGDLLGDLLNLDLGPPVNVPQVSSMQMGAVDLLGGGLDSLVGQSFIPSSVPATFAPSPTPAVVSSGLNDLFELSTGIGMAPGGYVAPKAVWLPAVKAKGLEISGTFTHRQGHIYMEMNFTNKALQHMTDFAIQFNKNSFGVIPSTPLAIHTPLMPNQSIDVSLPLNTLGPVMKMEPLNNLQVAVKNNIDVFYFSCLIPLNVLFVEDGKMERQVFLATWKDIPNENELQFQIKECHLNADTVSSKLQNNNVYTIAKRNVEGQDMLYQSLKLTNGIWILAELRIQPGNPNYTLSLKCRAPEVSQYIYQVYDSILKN
# GST GSH counter – counter-screen for beta-arrestin AP2 inhibitors: GST-GSH bead binding; shares compounds with Arrestin-AP2 inh; GST-fluorescein binding to GSH beads, fluorescence; inhibition, % at 10 µM; actives 2% (n = 1,300); AID 588338;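 active = inhibition above 50%, about 3 SD of the inhibition seen with non-fluorescent compounds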;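 note: fluorescein maleimide labelled GST captured on 4 micron glutathione beads; higher means more loss of bead fluorescence from quenching or blocked binding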
# VATPase regulator – yeast V-ATPase proton transport regulation; AID 602197; S. cerevisiae pHLuorin cytosolic pH; actives 2% (n = 980); response, % at 10 µM; shares compounds with V-ATPase pH; in the data active = response above about 24%;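 note: plate controls were vehicle wells for no effect and positive control wells for full effect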
# * marks the source's active call; other numbers are inactive results; . = not tested or not shown.
SMILES,T cell modulator,MIN6 prolif,Arrestin-AP2 inh,V-ATPase pH,XiGFP reactiv,NTR1 ag,Arr-AP2 CP1,GST GSH counter,others
CCC(=O)Nc1ccc2c(c1)C(=O)N(C)[C@H]1CC[C@@H](CC(=O)N[C@@H](C)c3ccccc3)O[C@H]1CO2,.,.,.,.,0,.,.,.,
O=C(CSc1nc2ccccc2c(=O)n1Cc1ccc(F)cc1)NCc1cccs1,259,-1,87*,-3,0,6,24,181*,
CC(Oc1ccc(Br)cc1)C(=O)N1CCC(C(N)=O)CC1 (centres undefined),107,-4,59*,4,0,0,3,-2,
CC1(C)Oc2ccc3ccc(=O)oc3c2/C(=C/Nc2ccc(O)cc2)C1=O,358,-6,55*,-1,0,25,-10,-4,
CC(C)c1ccc(NC(=O)C2=CC=CN3CCS(=O)(=O)N=C23)cc1,.,-3,25,5,0,0,.,.,
CC1Cc2nc(SCC(=O)c3ccccc3)n(Cc3ccccc3)c(=O)c2S1 (centres undefined),332,-4,5,8,0,-1,.,.,
CN(c1ccc(F)cc1)S(=O)(=O)c1ccc(Cl)c(C(=O)NCC2(N3CCOCC3)CCCCC2)c1,.,.,-3,4,0,.,-13,-6,
Cc1ccc(C(=O)OCC(=O)NCc2cccs2)cc1,332,-3,24,9.9*,0,-1,.,.,VATPase regulator=3
Cc1cc2c(cc1C)CSC(c1ccc3ccccc3c1O)SC2,321,-3,24,-3,.,10,.,.,
COc1ccc2c3c(n(C)c2c1)[C@@H](CO)N(C(=O)c1cccc(F)c1)CC31CN(CC2CC2)C1,.,.,.,.,0,.,.,.,
Cc1ccc(C(=O)Nc2nccc(-c3cccs3)n2)cc1,352,-1,8,8.5*,.,-3,.,.,VATPase regulator=3
COc1c(O)c(O)c2oc(-c3ccccc3)cc(=O)c2c1OC,246,3,7,11*,.,6,.,.,VATPase regulator=2
CCCCn1c(=N)n(CCOc2ccc(C)cc2)c2ccccc21,185,-6,73*,3,0,7,-4,-3,
O=C([C@@H]1N[C@@H]2c3ccc(-c4ccccc4F)c(=O)n3C[C@@H]2[C@H]1CO)N1CCCCC1,.,.,.,.,0,.,.,.,
O=C(/C=C/c1ccc(Cl)c([N+](=O)[O-])c1)Nc1cccc(NC(=O)c2ccco2)c1,361,-6,9,8.8*,0,16,.,.,VATPase regulator=-2
CCCC(=O)Nc1ccc2c(c1)C(=O)N(C)C[C@@H](OC)[C@H](C)CN(Cc1ccccc1)[C@@H](C)CO2,.,.,.,.,1,.,.,.,
CCOC(=O)c1sc(Nc2ccccc2)nc1C,402,-3,-6,1,.,0,.,.,
COc1cc2c(cc1NC(=O)CSc1ccc(C)cc1)oc1ccccc12,410,-5,6,-4,.,6,-1,-6,
COC(=O)c1ccc(CNCC(O)COc2ccc(-c3ccccc3)cc2)cc1 (centres undefined),184,0,-5,-5,0,3,.,.,
COc1cccc(CN2[C@@H](CO)[C@H](c3ccccc3)C23CN(Cc2ccccc2OC)C3)c1,.,.,.,.,0,.,.,.,
CC(C)Sc1ncc(S(=O)(=O)c2ccccc2)c(=O)[nH]1,224,-3,57*,-2,0,-1,9,4,
CC(C)Cn1c(N)c(C(=O)COC(=O)c2ccccc2F)c(=O)n(C)c1=O,136,-3,4,-3,0,0,-1,0,
CSCCC(NC(=O)C1CCC(C)CC1)C(=O)OCC(=O)c1ccc(Cl)cc1 (centres undefined),201,3,106*,6,0,5,10,-1,
C[C@@H]1CCCCO[C@@H](CN(C)CC2CCCCC2)[C@H](C)CN([C@H](C)CO)C(=O)c2cc(NC(=O)NC3CCCCC3)ccc2O1,.,.,.,.,0,.,.,.,
CCNC(=S)NC1CC2CCCC(C1)N2Cc1ccc(C)cc1 (centres undefined),375,-3,17,6.3*,0,0,.,.,VATPase regulator=2
SMILES,T cell modulator,MIN6 prolif,Arrestin-AP2 inh,V-ATPase pH,XiGFP reactiv,NTR1 ag,Arr-AP2 CP1,GST GSH counter,others
CCCCSC(=S)N(C)C1CCS(=O)(=O)C1 (centres undefined),192,1,98*,-3,.,1,-10,2,
O=C(Nc1ccc(F)c(F)c1)C1CCN(S(=O)(=O)c2cccs2)CC1,303,-2,4,8.3*,0,-2,.,.,VATPase regulator=-5
OC(CNCCc1ccc(C(F)(F)F)cc1)COc1cccc2ccccc12 (centres undefined),140,-6,12,2,0,13,.,.,
COc1ccc(CC(=O)N2CCC(n3nccc3NC(=O)C3CCOC3)CC2)cc1 (centres undefined),193,3,64*,-1,0,0,-13,7,
CC(C)CN(C(=O)c1ccc(S(=O)(=O)N2CCCCC2)cc1)C1CCS(=O)(=O)C1 (centres undefined),.,-3,-7,7,0,2,.,.,
Nc1c(C(=O)NC2CC2)sc2nc3c(c(-c4ccco4)c12)CC/C3=C/c1ccco1,524,.,55*,7,.,.,35,22,
COCC(=O)N(C)C[C@@H]1Oc2ncc(C#C[C@@H](C)O)cc2C(=O)N([C@@H](C)CO)C[C@H]1C,.,.,.,.,0,.,.,.,
CC/C(=N/NC(=O)c1ccc(Br)cc1)c1ccc(OCCN2CCOCC2)cc1,182,-2,9,0,0,2,.,.,
CC(=O)Nc1cccc(C(=O)OC(C)C(=O)NC(=O)NC2CCCCC2)c1 (centres undefined),987,-1,24,11*,0,-1,.,.,VATPase regulator=0
CCOC(=O)COc1ccc2c(C#N)c3ccccn3c2c1,.,.,56*,9.6*,0,.,-11,-1,VATPase regulator=-20
CCCC(=O)Nc1ccc2c(c1)C(=O)N(C)[C@@H]1CC[C@@H](CC(=O)NCCc3ccncc3)O[C@@H]1CO2,.,.,.,.,0,.,.,.,
CCn1c(=O)n(CC)c2cc(N3CCCC3)c(NC(=O)c3ccccc3)cc21,350,-1,8,-2,0,7,-2,9,
CCCNC(=O)C[C@H]1C[C@H]2c3cc(NC(=O)CN(C)C)ccc3O[C@H]2[C@@H](CO)O1,.,.,.,.,0,.,.,.,
CC1CN(C(=O)c2ccc(NS(=O)(=O)c3ccc(F)c(F)c3)cc2)CC(C)O1 (centres undefined),245,1,56*,3,0,0,-1,-11,
CC(Oc1ccc(Br)cc1)C(=O)N1CCN(c2ccccn2)CC1 (centres undefined),253,-5,6,1,0,0,.,.,
